# Laboratory results published in ChEMBL document CHEMBL2375275, “Design and synthesis of novel chromenone derivatives as interleukin-5 inhibitors” (Bioorg Med Chem, 2013).
# Target: T1, Interleukin-5 (Mus musculus) (UniProt P04401)
# T1 sequence (whole entry): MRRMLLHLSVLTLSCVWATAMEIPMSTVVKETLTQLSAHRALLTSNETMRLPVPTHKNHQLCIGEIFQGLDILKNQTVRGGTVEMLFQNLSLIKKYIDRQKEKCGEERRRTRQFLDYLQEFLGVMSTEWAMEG
# Test: Inhibition interleukin-5 in mouse Y16 cells at 30 uM after 48 hrs by WST-1 assay
# Type: cell-based
# Outline: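 IL-5-dependent pro-B Y16 cells stimulated with 3 U/mL mIL-5 and incubated 48 h with or without sample; cell metabolism read by WST-1 as proliferation index.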
row,SMILES,inhibition [%]
1,CC(C)(C)c1ccc(C(O)CCc2coc3cccc(OCC4CCCCC4)c3c2=O)cc1 (centres undefined),6.6
2,CC(C)(C)c1ccc(C(=O)CCc2coc3cccc(OCC4CCCCC4)c3c2=O)cc1,6.7
3,Cc1ccc(C(O)CCc2coc3cccc(OCC4CCCCC4)c3c2=O)cc1 (centres undefined),13.5
4,O=c1c(CCC(O)c2ccc(Cl)cc2)coc2cccc(OCC3CCCCC3)c12 (centres undefined),94
5,O=C(CCC1COc2cccc(OCC3CCCCC3)c2C1=O)c1ccc(Cl)c(Cl)c1 (centres undefined),40
6,COc1ccc(C(=O)CCc2coc3cccc(OCC4CCCCC4)c3c2=O)cc1,91
7,O=c1c(CCC(O)c2ccc3ccccc3c2)coc2cccc(OCC3CCCCC3)c12 (centres undefined),86
8,O=C(CCc1coc2cccc(OCC3CCCCC3)c2c1=O)c1ccc(C(F)(F)F)cc1,5.3
9,COc1ccc(C(O)CCc2coc3cccc(OCC4CCCCC4)c3c2=O)cc1 (centres undefined),94
10,O=C(CCc1coc2cccc(OCC3CCCCC3)c2c1=O)c1ccc(Cl)c(Cl)c1,68
11,O=c1c(CCC(O)c2ccc(C(F)(F)F)cc2)coc2cccc(OCC3CCCCC3)c12 (centres undefined),55
12,O=c1c(CCC(O)c2ccc(F)cc2)coc2cccc(OCC3CCCCC3)c12 (centres undefined),94
13,O=C(CCc1coc2cccc(OCC3CCCCC3)c2c1=O)c1ccc2ccccc2c1,10
14,O=c1c(CCC(O)c2ccc(Cl)c(Cl)c2)coc2cccc(OCC3CCCCC3)c12 (centres undefined),94
15,O=c1c(CCC(O)c2ccc(O)cc2)coc2cccc(OCC3CCCCC3)c12 (centres undefined),94
16,O=C(CCc1coc2cccc(OCC3CCCCC3)c2c1=O)c1ccc(Cl)cc1,94
17,O=C(CCc1coc2cccc(OCC3CCCCC3)c2c1=O)c1ccc(F)cc1,93
18,COc1ccc(C(=O)CCC2COc3cccc(OCC4CCCCC4)c3C2=O)cc1 (centres undefined),34
19,O=c1c(CCC(O)c2ccccc2)coc2cccc(OCC3CCCCC3)c12 (centres undefined),94
20,N#Cc1ccc(C(O)CCc2coc3cccc(OCC4CCCCC4)c3c2=O)cc1 (centres undefined),94
21,N#Cc1ccc(C(=O)CCc2coc3cccc(OCC4CCCCC4)c3c2=O)cc1,93
22,O=C(CCc1coc2cccc(OCC3CCCCC3)c2c1=O)c1ccc(O)cc1,80
23,O=C(CCc1coc2cccc(OCC3CCCCC3)c2c1=O)c1ccccc1,12.3
24,Cc1ccc(C(=O)CCc2coc3cccc(OCC4CCCCC4)c3c2=O)cc1,70
